One series has as its system HEK293. Kind of series: Cytotoxicity against HEK293 cells assessed as reduction in cell viability by CMFDA dye based fluorescence assay. Particulars: human. A digest of the protocol:
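Viability of HEK293/NF-κB-luc cells was tracked with 2.5 μM CMFDA loaded 1 h before seeding at 10^4 cells/well. After overnight incubation, samples were added with 20 ng/mL TNF-α for 5 h. Fluorescence was read after lysis. Duplicate wells, three independent experiments.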

Series [1] is described as follows: Inhibition of TNFalpha stimulated NF-kappaB (unknown origin) expressed in HEK293 cells after 5 hrs by luciferase reporter gene based luminescence assay. Format: cell-based. Particulars: Homo sapiens, HEK293, 5 h. A digest of the protocol:
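HEK293/NF-κB-luc cells loaded 1 h with 2.5 μM CMFDA, seeded at 10^4 cells/well and incubated overnight. Samples were added, with TNF-α stimulation at 20 ng/mL for 5 h. After lysis, fluorescence was read, then luciferase luminescence. Luminescence was normalized to each well's fluorescence and IC50 derived. Duplicate wells, three independent experiments.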
A general note: Reporter assays use an easily measured gene product as a stand-in for the process of interest.

Structures are written as SMILES. Some results are limits rather than exact numbers.

The term IC50 denotes the concentration at which inhibition is half-maximal. With `COC(=O)[C@@H]1C[C@@]23CCCN4CC[C@@]5(c6ccccc6N(C)[C@]15CC2)[C@@H]43`, the Activity entry in the series with HEK293 is “Non-Toxic”. The compound further came in with an IC50 in series [1] of 8.8 µM. On the same counts, the results for `C[C@H]1NCCc2c1cc1c([nH]c3ccccc31)c2CO` are “Non-Toxic” and more than 50 µM. Consider `C/C=C1/C[N@+]2(C)C3Cc4c([nH]c5ccc(O)cc45)[C@@H]2C[C@H]1[C@@H]3CO`, for which the Activity result in the series with HEK293 is listed as “Non-Toxic”. The compound further showed an IC50 in series [1] of more than 50 µM. Consider `C/C=C1/COC(=O)[C@@H]2[C@H]1C[C@@H]1NCCc3c1n2c1ccccc31`, for which the Activity result in the series on HEK293 was “Non-Toxic”. The same compound had an IC50 in series [1] of 9.4 µM.

Turning to `COC(=O)c1nccc2c1[nH]c1ccccc12`, the Activity entry with HEK293 is given as “Non-Toxic”. The IC50 in series [1] is more than 50 µM. For `C=C1C(=O)O[C@@H]2C3O[C@]3(C)CC/C=C(\C)CC[C@@H]12` (stereo partly drawn) the same measures were “Non-Toxic” and 0.4 µM. For the compound `O=c1cc(-c2ccc(Br)cc2)oc2ccccc12`, in the series on HEK293, the Activity entry is on record as “Non-Toxic”.

Values taken from ChEMBL document CHEMBL4145556, “Carbazole-, Aspidofractinine-, and Aspidocarpamine-Type Alkaloids from Pleiocarpa pycnantha” (J Nat Prod, 2018).
